Reference: ChEMBL document CHEMBL4689842, “EUbOPEN Chemogenomics Library wave 1” (2021)

What was measured:
U2OS [1] = experiment: Incucyte cell viability with U2OS; type: toxicity, cell-based; details: human, 10 µM, compound concentration 10 uM; note: filed as whole numbers so only -1 and 0 and 1 occur
U2OS [2] = experiment: Multiplex assay against U2OS; type: toxicity, cell-based; details: human
Method in brief: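 Cells stained live at seeding with Hoechst33342, BioTracker Green Microtubule Cytoskeleton Dye, MitoTracker Red and Annexin V Alexa Fluor 680 were imaged on a CQ1 microscope at 37°C and 5% CO2 after compound addition. Their classification by CellPathfinder machine-learning gating ran from Hoechst high-intensity objects versus normal cells, to healthy, pyknosed or fragmented nuclei among normal cells, to mitotic or apoptotic among pyknosed cells. Tubulin, mitochondrial-mass and membrane-permeability phenotypes are per cents of healthy-nucleus cells.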

[3] = 12 h, 1 µM, compound concentration 1 uM, replicate 1
[4] = 12 h, 1 µM, compound concentration 1 uM, replicate 2
[5] = 12 h, 10 µM, compound concentration 10 uM, replicate 1
[6] = 12 h, 10 µM, compound concentration 10 uM, replicate 2
[7] = 24 h, 1 µM, compound concentration 1 uM, replicate 1
[8] = 24 h, 1 µM, compound concentration 1 uM, replicate 2
[9] = 24 h, 10 µM, compound concentration 10 uM, replicate 1
[10] = 24 h, 10 µM, compound concentration 10 uM, replicate 2

## CN(C)C/C=C/C(=O)Nc1cc2c(Nc3ccc(F)c(Cl)c3)ncnc2cc1O[C@H]1CCOC1.O=C(O)/C=C\C(=O)O.O=C(O)/C=C\C(=O)O [AFATINIB DIMALEATE]
U2OS [1]; 0 h, replicate number 1, timepoint 0 hours
  Growth Rate: 0
U2OS [1]; 0 h, replicate number 2, timepoint 0 hours
  Growth Rate: 1
U2OS [1]; 6 h, replicate number 1, timepoint 6 hours
  Growth Rate: 0
U2OS [1]; 12 h, replicate number 1, timepoint 12 hours
  Growth Rate: 0
U2OS [1]; 18 h, replicate number 1, timepoint 18 hours
  Growth Rate: 0
U2OS [1]; 24 h, replicate number 1, timepoint 24 hours
  Growth Rate: 0
U2OS [2]; [3]
  Population Apoptotic (%): 56%
  Population Fragmented Nuclei (%): 4%
  Population Healthy Nuclei (%): 85%
  Population Hoechst High Intensity Objects (%): 3%
  Population Membrane Permeable-Phenotype (%): 20%
  Population Mitochondria Different-Phenotype (%): 8%
  Population Mitotic Cells (%): 43%
  Population Normal (%): 96%
  Population Pyknosed Nuclei (%): 10%
  Population Tubulin-Different-Phenotype (%): 18%
U2OS [2]; [4]
  Population Apoptotic (%): 37%
  Population Fragmented Nuclei (%): 7%
  Population Healthy Nuclei (%): 86%
  Population Hoechst High Intensity Objects (%): 11%
  Population Membrane Permeable-Phenotype (%): 14%
  Population Mitochondria Different-Phenotype (%): 18%
  Population Mitotic Cells (%): 62%
  Population Normal (%): 88%
  Population Pyknosed Nuclei (%): 6%
  Population Tubulin-Different-Phenotype (%): 24%
U2OS [2]; [5]
  Population Apoptotic (%): 62%
  Population Healthy Nuclei (%): 56%
  Population Hoechst High Intensity Objects (%): 2%
  Population Membrane Permeable-Phenotype (%): 25%
  Population Mitochondria Different-Phenotype (%): 37%
  Population Mitotic Cells (%): 37%
  Population Normal (%): 97%
  Population Pyknosed Nuclei (%): 26%
  Population Tubulin-Different-Phenotype (%): 89%
U2OS [2]; [6]
  Population Apoptotic (%): 68%
  Population Fragmented Nuclei (%): 16%
  Population Healthy Nuclei (%): 47%
  Population Hoechst High Intensity Objects (%): 13%
  Population Membrane Permeable-Phenotype (%): 18%
  Population Mitochondria Different-Phenotype (%): 62%
  Population Mitotic Cells (%): 31%
  Population Normal (%): 86%
  Population Pyknosed Nuclei (%): 35%
  Population Tubulin-Different-Phenotype (%): 86%
U2OS [2]; [7]
  Population Apoptotic (%): 72%
  Population Fragmented Nuclei (%): 6%
  Population Healthy Nuclei (%): 85%
  Population Hoechst High Intensity Objects (%): 1%
  Population Membrane Permeable-Phenotype (%): 16%
  Population Mitochondria Different-Phenotype (%): 10%
  Population Mitotic Cells (%): 27%
  Population Normal (%): 98%
  Population Pyknosed Nuclei (%): 8%
  Population Tubulin-Different-Phenotype (%): 20%
U2OS [2]; [8]
  Population Apoptotic (%): 75%
  Population Fragmented Nuclei (%): 7%
  Population Healthy Nuclei (%): 87%
  Population Hoechst High Intensity Objects (%): 10%
  Population Membrane Permeable-Phenotype (%): 15%
  Population Mitochondria Different-Phenotype (%): 21%
  Population Mitotic Cells (%): 25%
  Population Normal (%): 89%
  Population Pyknosed Nuclei (%): 5%
  Population Tubulin-Different-Phenotype (%): 24%
U2OS [2]; [9]
  Population Apoptotic (%): 81%
  Population Fragmented Nuclei (%): 10%
  Population Healthy Nuclei (%): 65%
  Population Membrane Permeable-Phenotype (%): 26%
  Population Mitochondria Different-Phenotype (%): 66%
  Population Mitotic Cells (%): 18%
  Population Pyknosed Nuclei (%): 24%
  Population Tubulin-Different-Phenotype (%): 49%
U2OS [2]; [10]
  Population Apoptotic (%): 93%
  Population Fragmented Nuclei (%): 22%
  Population Healthy Nuclei (%): 41%
  Population Hoechst High Intensity Objects (%): 8%
  Population Membrane Permeable-Phenotype (%): 29%
  Population Mitochondria Different-Phenotype (%): 72%
  Population Mitotic Cells (%): 6%
  Population Normal (%): 91%
  Population Pyknosed Nuclei (%): 36%
  Population Tubulin-Different-Phenotype (%): 47%
